Experimental data taken from ChEMBL document CHEMBL1151472, “In vitro interactions between tacrolimus and azoles against Candida albicans determined by different methods” (2008).
Values after ≈ are worked out from the molar mass of the structure shown.

How the values were obtained:
Format in all cases: functional
Candida albicans [1] = assay: Antimicrobial activity against azole-resistant Candida albicans isolate CA135 after 48 hrs by broth microdilution method; conditions: isolate CA135, 48 h
How it was run: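 CLSI M27-A2 broth microdilution was run in RPMI 1640 (pH 7.0, 2% dextrose, 0.165 M MOPS). Inoculum was 2.5 × 10^3 CFU/ml, incubated 35°C for 48 h without shaking. Plates were read visually (0–5 scale) and at OD 492 nm. MIC80 = lowest concentration giving an 80% absorbance decrease vs drug-free control. Triplicate.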

Candida albicans [2] = assay: Antimicrobial activity against azole-resistant Candida albicans isolate CA10 assessed as growth at 128 ug/ml co-treated with 0.063 ug/ml calcineurin signaling inhibitor tacrolimus after 48 hrs by microdilution checkboard technique relative to control; set-up: scale not given: the % may be the effect or the level left
How it was run: (§1)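 Checkerboard microdilution in MOPS-buffered RPMI 1640 (pH 7.0, 2% dextrose). Final ranges: azole 0.125–128 μg/ml (FLC) or 0.008–8 μg/ml (ITR, VRC), tacrolimus 0.002–0.125 μg/ml; solvent 1% in single-drug wells. Inoculum 2.5 × 10^3 CFU/ml, 35°C, 48 h. Growth % = background-subtracted OD492 of each well / drug-free well. Triplicate on different days.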

Candida albicans [3] = assay: Antimicrobial activity against azole-resistant Candida albicans isolate CA10 assessed as growth at 128 ug/ml co-treated with 0.031 ug/ml calcineurin signaling inhibitor tacrolimus after 48 hrs by microdilution checkboard technique relative to control; set-up: scale not given: the % may be the effect or the level left
How it was run: (§2)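 Checkerboard microdilution in RPMI 1640 (pH 7.0, 2% dextrose, 0.165 M MOPS). Azole dilutions run along columns and FK506 along rows, at 4× final concentration. Final inoculum 2.5 × 10^3 CFU/ml from Sabouraud-subcultured cells. Incubated 35°C for 48 h; OD read at 492 nm. Background from microorganism-free plates subtracted. Growth % = well OD / drug-free well OD. Triplicate on different days, values averaged.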

Candida albicans [4] = assay: Antimicrobial activity against azole-resistant Candida albicans isolate CA10 assessed as growth at 4 ug/ml after 48 hrs by microdilution checkerboard technique relative to control
How it was run: (§3)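 CA10 in RPMI 1640 with 2% dextrose and 0.165 M MOPS, pH 7.0. Checkerboard used twofold dilutions, with azole alone in row H and the drug-free growth control in well H1. Final inoculum was 2.5 × 10^3 CFU/ml, incubated 35°C for 48 h, with OD read at 492 nm. Growth % = background-subtracted well OD / drug-free well OD. Run in triplicate on different days.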

Candida albicans [5] = assay: Antimicrobial activity against azole-resistant Candida albicans isolate CA10 assessed as growth at 0.25 ug/ml cotreated with 0.002 ug/ml calcineurin signaling inhibitor Tacrolimus after 48 hrs by microdilution checkboard technique relative to control; set-up: scale not given: the % may be the effect or the level left; how it was run: as §2
Candida albicans [6] = assay: Antimicrobial activity against azole-resistant Candida albicans isolate CA10 assessed as growth at 32 ug/ml cotreated with 0.002 ug/ml calcineurin signaling inhibitor Tacrolimus after 48 hrs by microdilution checkboard technique relative to control; set-up: scale not given: the % may be the effect or the level left; how it was run: as §3
Candida albicans [7] = assay: Antimicrobial activity against azole-resistant Candida albicans isolate CA10 assessed as growth at 128 ug/ml cotreated with 0.004 ug/ml calcineurin signaling inhibitor Tacrolimus after 48 hrs by microdilution checkboard technique relative to control; set-up: scale not given: the % may be the effect or the level left; how it was run: as §1
Candida albicans [8] = assay: Antimicrobial activity against azole-resistant Candida albicans isolate CA10 assessed as log reduction in colony count at 10 ug/ml co-treated with calcineurin signaling inhibitor tacrolimus after 48 hrs by XTT assay
How it was run: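 Same time-kill setup (10^5 CFU/ml start, azole ± 0.016 μg/ml FK506, 35°C). At each time point, aliquots were mixed 1:1 with XTT (0.5 g/liter in Ringer's lactate) plus 10 μM menadione final. Incubation was in the dark for up to 2 h at 35°C, then formazan was read at 492 nm. OD was converted to CFU via a standard curve (Y = 4.2610x + 4.2087). Triplicate.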

Candida albicans [9] = assay: Antimicrobial activity against azole-resistant Candida albicans isolate CA10 assessed as growth at 0.25 ug/ml cotreated with 0.004 ug/ml calcineurin signaling inhibitor Tacrolimus after 48 hrs by microdilution checkboard technique relative to control; set-up: scale not given: the % may be the effect or the level left; how it was run: as §2
Candida albicans [10] = assay: Antimicrobial activity against azole-resistant Candida albicans isolate CA10 assessed as growth at 0.5 ug/ml co-treated with 0.031 ug/ml calcineurin signaling inhibitor tacrolimus after 48 hrs by microdilution checkboard technique relative to control; set-up: scale not given: the % may be the effect or the level left; how it was run: as §2
Candida albicans [11] = assay: Antimicrobial activity against azole-resistant Candida albicans isolate CA10 assessed as growth at 0.5 ug/ml cotreated with 0.002 ug/ml calcineurin signaling inhibitor tacrolimus after 48 hrs by microdilution checkerboard technique relative to control; set-up: scale not given: the % may be the effect or the level left; how it was run: as §1
Candida albicans [12] = assay: Antimicrobial activity against azole-resistant Candida albicans isolate CA10 assessed as growth at 4 ug/ml cotreated with 0.063 ug/ml calcineurin signaling inhibitor Tacrolimus after 48 hrs by microdilution checkboard technique relative to control; set-up: scale not given: the % may be the effect or the level left; how it was run: as §3
Candida albicans [13] = assay: Antimicrobial activity against azole-resistant Candida albicans isolate CA10 assessed as growth at 64 ug/ml co-treated with 0.002 ug/ml calcineurin signaling inhibitor tacrolimus after 48 hrs by microdilution checkboard technique relative to control; set-up: scale not given: the % may be the effect or the level left; how it was run: as §3
Candida albicans [14] = assay: Antimicrobial activity against azole-resistant Candida albicans isolate CA135 cotreated with calcineurin signaling inhibitor Tacrolimus after 48 hrs by microdilution checkerboard technique; conditions: isolate CA135, 48 h
How it was run: (§4)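 Checkerboard microdilution in MOPS-buffered RPMI 1640 (pH 7.0, 2% dextrose) with 2.5 × 10^3 CFU/ml for 48 h at 35°C. Final FK506 was 0.002–0.125 μg/ml. Azole finals were FLC 0.125–128 μg/ml, and ITR and VRC 0.008–8 μg/ml. MIC80 is an 80% OD492 decrease vs drug-free control. Interaction was scored by FICI (synergy ≤0.5, antagonism >4) and by ΔE from triplicates.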

Candida albicans [15] = assay: Antimicrobial activity against azole-resistant Candida albicans isolate CA10 assessed as growth at 8 ug/ml co-treated with 0.008 ug/ml calcineurin signaling inhibitor tacrolimus after 48 hrs by microdilution checkboard technique relative to control; set-up: scale not given: the % may be the effect or the level left; how it was run: as §3
Candida albicans [16] = assay: Antimicrobial activity against azole-resistant Candida albicans isolate CA10 assessed as growth at 1 ug/ml cotreated with 0.008 ug/ml calcineurin signaling inhibitor Tacrolimus after 48 hrs by microdilution checkboard technique relative to control; set-up: scale not given: the % may be the effect or the level left; how it was run: as §1
Candida albicans [17] = assay: Antimicrobial activity against azole-resistant Candida albicans isolate CA10 assessed as growth at 16 ug/ml co-treated with 0.016 ug/ml calcineurin signaling inhibitor tacrolimus after 48 hrs by microdilution checkboard technique relative to control; set-up: scale not given: the % may be the effect or the level left; how it was run: as §1
Candida albicans [18] = assay: Antimicrobial activity against azole-resistant Candida albicans isolate CA10 assessed as growth at 32 ug/ml co-treated with 0.031 ug/ml calcineurin signaling inhibitor tacrolimus after 48 hrs by microdilution checkboard technique relative to control; set-up: scale not given: the % may be the effect or the level left; how it was run: as §2
Candida albicans [19] = assay: Antimicrobial activity against azole-resistant Candida albicans isolate CA10 co-treated with calcineurin signaling inhibitor tacrolimus after 48 hrs by microdilution checkerboard technique; conditions: isolate CA10, 48 h; how it was run: as §4
Candida albicans [20] = assay: Antimicrobial activity against azole-resistant Candida albicans isolate CA10 assessed as growth at 1 ug/ml cotreated with 0.063 ug/ml calcineurin signaling inhibitor Tacrolimus after 48 hrs by microdilution checkboard technique relative to control; set-up: scale not given: the % may be the effect or the level left; how it was run: as §1

OC(Cn1cncn1)(Cn1cncn1)c1ccc(F)cc1F [FLUCONAZOLE]
MIC (Candida albicans [1]): 64 µg/mL (≈ 209 µM) | Activity (Candida albicans [2]): 5% | Activity (Candida albicans [3]): 14% | Activity (Candida albicans [4]): 53% | Activity (Candida albicans [5]): 61% | Activity (Candida albicans [6]): 36% | Activity (Candida albicans [7]): 45% | Activity (Candida albicans [8]): 2.37 | Activity (Candida albicans [9]): 42% | Activity (Candida albicans [10]): 19% | Activity (Candida albicans [11]): 55% | Activity (Candida albicans [12]): 13% | Activity (Candida albicans [13]): 28% | MIC (Candida albicans [14]): 0.25 µg/mL | Activity (Candida albicans [15]): 28% | Activity (Candida albicans [16]): 25% | Activity (Candida albicans [17]): 19% | Activity (Candida albicans [18]): 16% | MIC (Candida albicans [19]): 0.25 µg/mL | Activity (Candida albicans [20]): 18%
